ChEMBL document CHEMBL1140759, “Synthesis, anti-Toxoplasma gondii and antimicrobial activities of benzaldehyde 4-phenyl-3-thiosemicarbazones and 2-[(phenylmethylene)hydrazono]-4-oxo-3-phenyl-5-thiazolidineacetic acids” (Bioorg Med Chem, 2008)
≈ marks a conversion by molar mass, not a printed value.

Columns and labels:
Toxoplasma gondii [1] = assay: Antiparasitic activity against Toxoplasma gondii infected african green monkey Vero cells at 8 mM assessed as infected cells; assay type: functional
Summary of the method: (§1)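 Vero cells were infected with RH-strain tachyzoites (5:1 parasite:cell) for 1 h, washed with PBS, and grown 24 h at 37 °C in medium 199 with 5% FCS. Compound was then added for 24 h. Cells were fixed with Bouin's, stained with Giemsa, and at least 400 cells were counted by light microscopy for the percentage infected. Hydroxyurea and sulfadiazine served as references.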

Toxoplasma gondii [2] = assay: Antiparasitic activity against Toxoplasma gondii infected african green monkey Vero cells at 0.1 mM assessed as infected cells; assay type: functional; summary of the method: as §1
Toxoplasma gondii [3] = assay: Antiparasitic activity against Toxoplasma gondii infected african green monkey Vero cells at 20 mM assessed as infected cells; assay type: functional; summary of the method: as §1
Klebsiella pneumoniae = assay: Antimicrobial activity against Klebsiella pneumoniae at 300 ug/disc; assay type: functional; details: read-out: IZ
Summary of the method: (§2)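 Disc diffusion on agar plates inoculated with a standardized microbial suspension, with paper discs carrying known compound amounts. DMSO-only discs served as negative controls, and chloramphenicol, rifampicin (bacteria) or nistatin (fungi) as references. The read-out is the mean inhibition zone diameter in mm. Each run was done three times and repeated if results differed.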

Vero = assay: Inhibition of uninfected african green monkey Vero cells; assay type: cell-based; details: Chlorocebus sabaeus
Toxoplasma gondii [4] = assay: Inhibition of intracellular parasite Toxoplasma gondii; assay type: functional, organism-based
Summary of the method: (§3)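 Infected Vero cultures were exposed to compound at 0.01–30 mM for 24 h, in triplicate per assay. IC50 for infected cells and intracellular parasites was derived by non-linear regression, using trypan blue exclusion.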

Enterococcus faecalis = assay: Antimicrobial activity against Streptococcus faecalis at 300 ug/disc; assay type: functional; details: read-out: IZ; summary of the method: as §2
[5] = tested on: Mycobacterium tuberculosis; assay: Antimicrobial activity against Mycobacterium tuberculosis at 300 ug/disc; assay type: functional; details: read-out: IZ
Summary of the method: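 Agar disc diffusion: paper discs loaded with compound placed on agar plates seeded with a standardised microbial suspension. DMSO-only discs served as negative control. Chloramphenicol and rifampicin (bacteria) or nistatin (fungi) gave reference zones. Read-out was mean zone of inhibition diameter (mm). Each experiment was run three times and repeated if results differed.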

Candida [6] = assay: Antimicrobial activity against Candida sp. IMUR4249; assay type: functional
Summary of the method: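 Tube dilution MIC, run on compounds with a disc-diffusion zone of at least 18 mm. The DMSO stock (1 mg/mL) was serially diluted to 10–220 µg/mL final in medium, and strains were inoculated at 10^8/mL. Media were tryptic soy or nutrient agar for bacteria and Sabouraud liquid for fungi, incubated 24–48 h at 37 °C (bacteria) or 30 °C (fungi). MIC is the lowest concentration giving clear tubes.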

Candida [7] = assay: Antimicrobial activity against Candida sp. IMUR4249 at 300 ug/disc; assay type: functional; details: read-out: IZ; summary of the method: as §2
Candida albicans = assay: Antimicrobial activity against Candida albicans at 300 ug/disc; assay type: functional; details: read-out: IZ; summary of the method: as §2
Toxoplasma gondii [8] = assay: Antiparasitic activity against Toxoplasma gondii infected african green monkey Vero cells at 2 mM assessed as infected cells; assay type: functional; summary of the method: as §1
Bacillus subtilis = assay: Antimicrobial activity against Bacillus subtilis at 300 ug/disc; assay type: functional; details: read-out: IZ; summary of the method: as §2
Toxoplasma gondii [9] = assay: Inhibition of Toxoplasma gondii infected in african green monkey Vero cells; assay type: functional, organism-based; summary of the method: as §3
Candida [10] = assay: Antimicrobial activity against Candida sp. IMUR1224 at 300 ug/disc; assay type: functional; details: read-out: IZ; summary of the method: as §2
Micrococcus luteus = assay: Antimicrobial activity against Micrococcus luteus at 300 ug/disc; assay type: functional; details: read-out: IZ; summary of the method: as §2
Candida [11] = assay: Antimicrobial activity against Candida sp. IMUR720 at 300 ug/disc; assay type: functional; details: read-out: IZ; summary of the method: as §2
Staphylococcus aureus = assay: Antimicrobial activity against Staphylococcus aureus at 300 ug/disc; assay type: functional; details: read-out: IZ; summary of the method: as §2
Toxoplasma gondii [12] = assay: Antiparasitic activity against Toxoplasma gondii infected african green monkey Vero cells at 5 mM assessed as infected cells; assay type: functional; summary of the method: as §1
Escherichia coli = assay: Antimicrobial activity against Escherichia coli at 300 ug/disc; assay type: functional; details: read-out: IZ; summary of the method: as §2
Mycolicibacterium phlei = assay: Antimicrobial activity against Mycobacterium phlei at 300 ug/disc; assay type: functional; details: read-out: IZ; summary of the method: as §2
[13] = tested on: Mycolicibacterium smegmatis; assay: Antimicrobial activity against Mycobacterium smegmatis at 300 ug/disc; assay type: functional; details: read-out: IZ; summary of the method: as §2
Saccharomyces cerevisiae = assay: Antimicrobial activity against Saccharomyces cerevisiae at 300 ug/disc; assay type: functional; details: read-out: IZ; summary of the method: as §2

| Structure (SMILES) | Activity (Toxoplasma gondii [1]) | Activity (Toxoplasma gondii [2]) | Activity (Toxoplasma gondii [3]) | zone of inhibition at 300 µg/disc (Klebsiella pneumoniae) | IC50 (Vero) | IC50 (Toxoplasma gondii [4]) | zone of inhibition at 300 µg/disc (Enterococcus faecalis) | zone of inhibition at 300 µg/disc [5] | zone of inhibition at 300 µg/disc (Candida [7]) | zone of inhibition at 300 µg/disc (Candida albicans) | Activity (Toxoplasma gondii [8]) | zone of inhibition at 300 µg/disc (Bacillus subtilis) | IC50 (Toxoplasma gondii [9]) | zone of inhibition at 300 µg/disc (Candida [10]) | zone of inhibition at 300 µg/disc (Micrococcus luteus) | zone of inhibition at 300 µg/disc (Candida [11]) | zone of inhibition at 300 µg/disc (Staphylococcus aureus) | Activity (Toxoplasma gondii [12]) | zone of inhibition at 300 µg/disc (Escherichia coli) | zone of inhibition at 300 µg/disc (Mycolicibacterium phlei) | other results |
| --- | --- | --- | --- | --- | --- | --- | --- | --- | --- | --- | --- | --- | --- | --- | --- | --- | --- | --- | --- | --- | --- |
| O=C(O)CC1S/C(=N\N=C\c2ccc(F)cc2)N(c2ccccc2)C1=O (stereo unspecified) | 0% | 21.7% | 0% | < 7 mm | 2000 µM | 50 µM | 16 mm | 14 mm | 22 mm | 8 mm | 10.2% | 14 mm | 50 µM | < 7 mm | 15 mm | < 7 mm | < 7 mm | 0% | < 7 mm | 7 mm | MFC (Candida [6]): 70 µg/mL (≈ 188 µM); MIC (Candida [6]): 80 µg/mL (≈ 215 µM); zone of inhibition at 300 µg/disc [13]: 12 mm; zone of inhibition at 300 µg/disc (Saccharomyces cerevisiae): < 7 mm |
| O=C(O)CC1S/C(=N\N=C\c2ccccc2)N(c2ccccc2)C1=O (stereo unspecified) | 0% | 69.7% | 0% | < 7 mm | 5000 µM | 1000 µM | 12 mm | 14 mm | < 7 mm | 8 mm | 48.5% | 15 mm | 4000 µM | < 7 mm | 20 mm | < 7 mm | < 7 mm | 14.6% | < 7 mm | 7 mm | zone of inhibition at 300 µg/disc [13]: 9 mm; zone of inhibition at 300 µg/disc (Saccharomyces cerevisiae): < 7 mm |
| CN(C)c1ccc(/C=N/N=C2\SC(CC(=O)O)C(=O)N2c2ccccc2)cc1 (stereo unspecified) | 0% | 50.58% | 0% | < 7 mm | 1000 µM | 50 µM | < 7 mm | < 7 mm | 16 mm | < 7 mm | 0% | < 7 mm | 50 µM | < 7 mm | 10 mm | < 7 mm | < 7 mm | 0% | < 7 mm | < 7 mm | zone of inhibition at 300 µg/disc [13]: < 7 mm; zone of inhibition at 300 µg/disc (Saccharomyces cerevisiae): < 7 mm |
| COc1cccc(/C=N/N=C2\SC(CC(=O)O)C(=O)N2c2ccccc2)c1 (stereo unspecified) | 4.16% | 34.16% | 0% | < 7 mm | 5000 µM | 100 µM | 11 mm | < 7 mm | 18 mm | < 7 mm | 28.71% | 9 mm | 3000 µM | < 7 mm | 22 mm | < 7 mm | 14 mm | 7.3% | < 7 mm | < 7 mm | MFC (Candida [6]): 70 µg/mL (≈ 183 µM); MIC (Candida [6]): 80 µg/mL (≈ 209 µM); zone of inhibition at 300 µg/disc [13]: < 7 mm; zone of inhibition at 300 µg/disc (Saccharomyces cerevisiae): < 7 mm |
| Cc1cccc(/C=N/N=C2\SC(CC(=O)O)C(=O)N2c2ccccc2)c1 (stereo unspecified) | 10.13% | 66% | 0% | < 7 mm | 9000 µM | 500 µM | 11 mm | < 7 mm | < 7 mm | 9 mm | 15.54% | < 7 mm | 1000 µM | < 7 mm | 22 mm | < 7 mm | < 7 mm | 16.19% | < 7 mm | < 7 mm | zone of inhibition at 300 µg/disc [13]: < 7 mm; zone of inhibition at 300 µg/disc (Saccharomyces cerevisiae): < 7 mm |
| COc1ccc(/C=N/N=C2\SC(CC(=O)O)C(=O)N2c2ccccc2)c(OC)c1 (stereo unspecified) | 0% | 66.36% | 0% | < 7 mm | 5000 µM | 500 µM | < 7 mm | < 7 mm | 20 mm | 13 mm | 39.5% | < 7 mm | 2000 µM | < 7 mm | 15 mm | < 7 mm | < 7 mm | 0% | < 7 mm | < 7 mm | MFC (Candida [6]): 70 µg/mL (≈ 169 µM); MIC (Candida [6]): 80 µg/mL (≈ 193 µM); zone of inhibition at 300 µg/disc [13]: < 7 mm; zone of inhibition at 300 µg/disc (Saccharomyces cerevisiae): 12 mm |
| O=C(O)CC1S/C(=N\N=C\c2cccc(Cl)c2)N(c2ccccc2)C1=O (stereo unspecified) | 0% | 53.74% | 0% | < 7 mm | 10000 µM | 2000 µM | 12 mm | < 7 mm | 11 mm | < 7 mm | 34.8% | < 7 mm | 3000 µM | < 7 mm | 16 mm | < 7 mm | < 7 mm | 33.5% | < 7 mm | < 7 mm | zone of inhibition at 300 µg/disc [13]: < 7 mm; zone of inhibition at 300 µg/disc (Saccharomyces cerevisiae): < 7 mm |
| O=C(O)CC1S/C(=N\N=C\c2ccc(Cl)cc2)N(c2ccccc2)C1=O (stereo unspecified) | 0% | 68.15% | 0% | < 7 mm | 2000 µM | 500 µM | 15 mm | 17 mm | 20 mm | 8 mm | 35.3% | 13 mm | 1500 µM | < 7 mm | 21 mm | < 7 mm | < 7 mm | 0% | < 7 mm | 12 mm | MFC (Candida [6]): 140 µg/mL (≈ 361 µM); MIC (Candida [6]): 150 µg/mL (≈ 387 µM); zone of inhibition at 300 µg/disc [13]: 15 mm; zone of inhibition at 300 µg/disc (Saccharomyces cerevisiae): < 7 mm |
| COc1cc(/C=N/N=C2\SC(CC(=O)O)C(=O)N2c2ccccc2)cc(OC)c1OC (stereo unspecified) | 7.2% | 55.57% | 0% | < 7 mm | 2000 µM | 500 µM | < 7 mm | < 7 mm | 15 mm | 10 mm | 14.33% | 19 mm | 1000 µM | < 7 mm | 25 mm | < 7 mm | < 7 mm | 15.63% | < 7 mm | < 7 mm | zone of inhibition at 300 µg/disc [13]: < 7 mm; zone of inhibition at 300 µg/disc (Saccharomyces cerevisiae): < 7 mm |
